The source of these data is ChEMBL document CHEMBL5385869, “Novel 4-aminoquinolines: Synthesis, inhibition of the Mycobacterium tuberculosis enoyl-acyl carrier protein reductase, antitubercular activity, SAR, and preclinical evaluation” (Eur J Med Chem, 2023).

A word on the MIC: it is the lowest concentration that inhibits growth of the organism. Lower therefore signals inhibition by little substance. The Kd is the constant that tells how readily two partners part at equilibrium. The Ki is a dissociation constant, usually derived from enzyme kinetics or from competition with a known ligand.

In brackets after ≈: the same amount, converted by molar mass. Activity calls are given as the source filed them. No cut-off for these calls is given here. Where only a bound is given, the exact number is not on record here.

The test system of experiment [1] is Mycobacterium tuberculosis. In words: Antibacterial activity against pan-sensitive Mycobacterium tuberculosis H37Rv ATCC 27294 measured after 7 days by resazurin dye based assay. It counts as functional. The settings on record: H37Rv ATCC 27294, 168 h, time 7 day. Put shortly:
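Resazurin reduction microplate assay (REMA) in Middlebrook 7H9 broth with 10% ADC and 5% DMSO. Compounds come from 2 mg/mL DMSO stocks and are 2-fold serially diluted, top concentration 0.08–40 μg/mL depending on solubility. MIC is the lowest concentration preventing the blue-to-pink colour change. Three independent experiments; the reported value is the modal or the highest value.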
(Alamar Blue is a resazurin reagent that responds to reducing activity.)

For experiment [2], the system named is Mycobacterium tuberculosis. In words: Antibacterial activity against Mycobacterium tuberculosis H37Rv ATCC 27294 infected in CF-1 mouse assessed as reversal of bacterial growth in spleen at 150 uM/kg, po administered daily for 14 days starting from 7 days post infection. In kind it is functional, organism-based. The conditions noted are these: time 14.0 day. The method, boiled down: (§1)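 Lung and spleen homogenates plated for CFU counts and compared with vehicle and early-control groups.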

The test system of experiment [3] is Mycobacterium tuberculosis. The experiment is described as follows: Bactericidal activity in Mycobacterium tuberculosis H37Rv ATCC 27294 infected in CF-1 mouse assessed as reduction in bacterial growth in lungs at 150 uM/kg, po administered daily for 14 days starting from 7 days post infection. In kind it is functional, organism-based. The settings on record: time 14.0 day. The method, boiled down: as §1

The target in experiment [4] is T1, Enoyl-[acyl-carrier-protein] reductase [NADH] (Mycobacterium tuberculosis, UniProt P9WGR1).
T1 sequence (P9WGR1 whole entry): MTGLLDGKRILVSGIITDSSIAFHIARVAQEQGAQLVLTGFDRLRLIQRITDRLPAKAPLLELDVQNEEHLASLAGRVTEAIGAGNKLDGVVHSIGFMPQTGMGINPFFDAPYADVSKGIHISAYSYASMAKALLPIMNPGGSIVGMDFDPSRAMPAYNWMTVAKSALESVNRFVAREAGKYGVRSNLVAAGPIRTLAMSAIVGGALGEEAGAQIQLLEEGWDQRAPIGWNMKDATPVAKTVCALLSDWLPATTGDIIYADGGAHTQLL
In words: Binding affinity to Mycobacterium tuberculosis H37Rv InhA assessed as dissociation constant in presence of NADH, octenoyl-CoA and KatG.

Experiment [5] has as its target T1, Enoyl-[acyl-carrier-protein] reductase [NADH]. The experiment is described as follows: Binding affinity to wild type Mycobacterium tuberculosis InhA assessed as inhibition constant for formation of enzyme-inhibitor complex in presence of NADH and DD-CoA by spectrophotometry based analysis.
Experiment [6] shares this target. The experiment is described as follows: Binding affinity to wild type Mycobacterium tuberculosis InhA assessed as inhibition constant in presence of NADH, DD-CoA by spectrophotometry based analysis.

`NNC(=O)c1ccncc1` [ISONIAZID] had a minimum inhibitory concentration (MIC) in experiment [1] of 2.3 µM (≈ 0.315 µg/mL). The outcome in experiment [2] and in experiment [3] was Active. Besides, the Kd in experiment [4] was < 0.4 nM. Moreover, the figures for the Ki in experiment [5] and in experiment [6] were 16 nM and 0.75 nM, respectively.
